Numbering of substitutions follows the chain as printed. Active and inactive are the calls of the source. No cut-off for these calls is given here. Where a SMILES comes first, the peptide text is derived from it. Bridges are numbered along the chain shown (N, C = ends). [ ]: non-standard residue; d: D form. The star is where a group is joined. NH(β-GlcNAc) = CC(=O)N[C@@H]1[C@@H](O)[C@H](O)[C@@H](CO)O[C@H]1N*; Dap = NC[C@H](N)C(=O)O
Key:
[1] = test system: Substance-K receptor (Homo sapiens), P21452 [F168A]; experiment: Binding affinity against F168A human neurokinin-2 receptor (hNK-2R) using [3H]-nepadutant as a radioligand
Sequence of Substance-K receptor (Homo sapiens), P21452 [F168A] (P21452 whole entry F168A): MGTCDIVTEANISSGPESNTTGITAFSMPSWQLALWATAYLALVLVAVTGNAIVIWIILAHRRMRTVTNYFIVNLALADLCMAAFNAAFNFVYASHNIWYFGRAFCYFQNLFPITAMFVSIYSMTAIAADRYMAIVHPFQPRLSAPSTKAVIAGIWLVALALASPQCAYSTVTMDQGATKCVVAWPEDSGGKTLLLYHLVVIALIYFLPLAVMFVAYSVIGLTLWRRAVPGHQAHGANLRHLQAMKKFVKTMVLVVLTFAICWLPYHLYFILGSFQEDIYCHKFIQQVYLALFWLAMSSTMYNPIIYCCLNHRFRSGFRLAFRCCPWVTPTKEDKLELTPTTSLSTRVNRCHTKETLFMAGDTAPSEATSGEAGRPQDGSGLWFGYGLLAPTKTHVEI
Summary of the method: (§1)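 Membranes from cells stably transfected with wild-type or mutant hNK-2R, incubated with [3H]nepadutant for 60 min at 20 °C in 50 mM Tris-HCl pH 7.4 containing peptidase inhibitors, 150 mM NaCl, 5 mM MnCl2 and 1 g/L BSA. Competitors ranged 0.3 pM–10 μM. Nonspecific binding was defined with 1 mM unlabeled ligand. Bound label was collected by filtration and counted. Means from ≥3 duplicate experiments.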

[2] = test system: T1, Substance-K receptor (Homo sapiens), P21452 [S170A]
T1 sequence (whole entry): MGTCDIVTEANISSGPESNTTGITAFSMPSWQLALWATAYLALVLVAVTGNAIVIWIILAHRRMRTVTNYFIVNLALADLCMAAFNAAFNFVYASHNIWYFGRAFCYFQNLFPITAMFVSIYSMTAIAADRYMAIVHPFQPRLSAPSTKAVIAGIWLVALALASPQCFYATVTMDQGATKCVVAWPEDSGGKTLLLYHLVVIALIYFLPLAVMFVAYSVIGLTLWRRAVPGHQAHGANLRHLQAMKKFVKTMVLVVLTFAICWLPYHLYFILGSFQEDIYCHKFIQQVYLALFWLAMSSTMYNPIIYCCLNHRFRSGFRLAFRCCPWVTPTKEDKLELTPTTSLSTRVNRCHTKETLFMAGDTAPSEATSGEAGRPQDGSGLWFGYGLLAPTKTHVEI

[3] = test system: Substance-K receptor (Homo sapiens), P21452 [Q166A]; experiment: Binding affinity against Q166A human neurokinin-2 receptor (hNK-2R) using [3H]nepadutant as a radioligand; summary of the method: as §1
Sequence of Substance-K receptor (Homo sapiens), P21452 [Q166A] (P21452 whole entry Q166A): as the sequence (P21452 whole entry F168A) above, with Q166A, A168F counted along it

[4] = test system: T2, Substance-K receptor (Homo sapiens), P21452 [Y266F]; experiment: Binding affinity against Y266F human neurokinin-2 receptor (hNK-2R) using [3H]nepadutant as a radioligand; UB is Undetectable Binding; summary of the method: as §1
T2 sequence (whole entry): T1 sequence (whole entry) with A170S, Y266F

[5] = test system: T2, Substance-K receptor (Homo sapiens), P21452 [Y266F]
[6] = test system: T1, Substance-K receptor (Homo sapiens), P21452 [S170A]; experiment: Binding affinity against S170A human neurokinin-2 receptor (hNK-2R) using [3H]nepadutant as a radioligand; summary of the method: as §1
[7] = test system: Substance-K receptor (Homo sapiens), P21452 [Y269F]; experiment: Binding affinity against Y269F human neurokinin-2 receptor (hNK-2R) using [3H]nepadutant as a radioligand; summary of the method: as §1
Sequence of Substance-K receptor (Homo sapiens), P21452 [Y269F] (P21452 whole entry Y269F): as the sequence (P21452 whole entry F168A) above, with A168F, Y269F counted along it

[8] = target: T3, Substance-K receptor (Homo sapiens) (UniProt P21452); experiment: Binding affinity against wild type human Wild-type tachykinin receptor 2 (hNK-2R) using [3H]nepadutant as a radioligand; summary of the method: as §1
T3 sequence (whole entry): T1 sequence (whole entry) with A170S

[9] = target: T3, Substance-K receptor (Homo sapiens); experiment: Binding affinity against wild-type human Wild-type tachykinin receptor 2 (hNK-2R) using [3H]-SR-48,968 as a radioligand
Summary of the method: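 Radioligand [3H]SR48968 was incubated for 30 min at 20 °C with membranes from stably transfected wild-type or mutant hNK-2R cells, in Tris-HCl 50 mM pH 7.4 buffer with protease inhibitors, NaCl, MnCl2 and BSA. Test ligands ranged 0.3 pM–10 μM, with nonspecific binding in 1 mM unlabeled ligand. Filtration through PEI-soaked filters was followed by scintillation counting. pKi was derived by curve fitting, duplicate determinations.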

[10] = test system: Substance-K receptor (Homo sapiens), P21452 [Y269A]; experiment: Binding affinity against Y269A human neurokinin-2 receptor (hNK-2R) using [3H]nepadutant as a radioligand; summary of the method: as §1
Sequence of Substance-K receptor (Homo sapiens), P21452 [Y269A] (P21452 whole entry Y269A): as the sequence (P21452 whole entry F168A) above, with A168F, Y269A counted along it

[11] = test system: Substance-K receptor (Homo sapiens), P21452 [I202F]; experiment: Binding affinity against I202F human neurokinin-2 receptor (hNK-2R) using [3H]nepadutant as a radioligand; summary of the method: as §1
Sequence of Substance-K receptor (Homo sapiens), P21452 [I202F] (P21452 whole entry I202F): as the sequence (P21452 whole entry F168A) above, with A168F, I202F counted along it

[12] = test system: Substance-K receptor (Homo sapiens), P21452 [Y289F]; experiment: Binding affinity against Y289F human neurokinin-2 receptor (hNK-2R) using [3H]nepadutant as a radioligand; summary of the method: as §1
Sequence of Substance-K receptor (Homo sapiens), P21452 [Y289F] (P21452 whole entry Y289F): as the sequence (P21452 whole entry F168A) above, with A168F, Y289F counted along it

[13] = test system: Substance-K receptor (Homo sapiens), P21452 [F112A]; experiment: Binding affinity against F112A human neurokinin-2 receptor (hNK-2R) using [3H]nepadutant as a radioligand; summary of the method: as §1
Sequence of Substance-K receptor (Homo sapiens), P21452 [F112A] (P21452 whole entry F112A): as the sequence (P21452 whole entry F168A) above, with F112A, A168F counted along it

[14] = test system: Substance-K receptor (Homo sapiens), P21452 [Y289T]; experiment: Binding affinity against Y289T human neurokinin-2 receptor (hNK-2R) using [3H]nepadutant as a radioligand; summary of the method: as §1
Sequence of Substance-K receptor (Homo sapiens), P21452 [Y289T] (P21452 whole entry Y289T): as the sequence (P21452 whole entry F168A) above, with A168F, Y289T counted along it

[15] = test system: Substance-K receptor (Homo sapiens), P21452 [F293A]; experiment: Binding affinity against F293A human neurokinin-2 receptor (hNK-2R) using [3H]nepadutant as a radioligand; summary of the method: as §1
Sequence of Substance-K receptor (Homo sapiens), P21452 [F293A] (P21452 whole entry F293A): as the sequence (P21452 whole entry F168A) above, with A168F, F293A counted along it

[16] = test system: Substance-K receptor (Homo sapiens), P21452 [S164A]; experiment: Binding affinity against S164A human neurokinin-2 receptor (hNK-2R) using [3H]nepadutant as a radioligand; summary of the method: as §1
Sequence of Substance-K receptor (Homo sapiens), P21452 [S164A] (P21452 whole entry S164A): as the sequence (P21452 whole entry F168A) above, with S164A, A168F counted along it

## CC(=O)N[C@@H]1[C@@H](O)[C@H](O)[C@@H](CO)O[C@H]1NC(=O)C[C@@H]1NC(=O)[C@H](CC(C)C)NC(=O)[C@@H]2CNC(=O)C[C@H](NC1=O)C(=O)N[C@@H](Cc1c[nH]c3ccccc13)C(=O)N[C@@H](Cc1ccccc1)C(=O)N2 (cyclo(D(NH(β-GlcNAc))DWF[Dap]L); lactam 2-5)
[1]
  KD/Ki: 4.1 nM
[2]
  KD/Ki: 1.9 nM
[3]
  KD/Ki: 3.5 nM
[4]
  UB: inactive
[5]
  KD/Ki: 16.3 nM
[6]
  KD/Ki: 1.5 nM
[7]
  KD/Ki: 1.7 nM
[8]
  KD/Ki: 4 nM
[9]
  KD/Ki: 9.1 nM
[10]
  KD/Ki: 19 nM
[11]
  KD/Ki: 0.44 nM
[12]
  KD/Ki: 2.9 nM
[13]
  KD/Ki: 22.1 nM
[14]
  KD/Ki: 11.2 nM
[15]
  KD/Ki: 7.4 nM
[16]
  KD/Ki: 2.6 nM
